From PubChem BioAssay
This is a sample that favours compounds with a hit; in the whole collection about 1.9% have one here.
TDP2 inh: human TDP2 enzyme inhibitors, primary screen, biochemical, epi absorbance, recombinant enzyme | AID 720702, 2013 | T5PNP hydrolysis, p-nitrophenol absorbance 415 nm | inhibition, % at 12.8 µM | hit rate 0.34% among 370,000 | Tyrosyl-DNA phosphodiesterase 2 (Homo sapiens), O95551;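 active = inhibition above the mean of all tested compounds plus 3 SD, set per campaign, cut at about 25% in these data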;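 also: 0% = DMSO with enzyme and 100% = buffer with substrate but no TDP2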
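System – recombinant human TDP2 · Amount – 120 nM TDP2 per well · Buffer or medium – Mg2+-containing Tris-HCl buffer, pH 7.5 · Reagent – T5PNP substrate, 5 mM · Dosing – 12.8 µM single point, 1% DMSO · Incubation – 2 h at 37 °C · Measured by – epi absorbance · Read-out basis – percent inhibition · Benchmarks – high control without enzyme, low control DMSO plus TDP2 · Repeats – singlicate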
Rin1 Abl inh: inhibitors of Rin1-Abl protein binding, primary screen, biochemical, TR-FRET | hit rate 0.4% among 360,000 | inhibition, % at 7.35 µM | Tyrosine-protein kinase ABL1 (Homo sapiens) + Ras and Rab interactor 1 (Homo sapiens), … | AID 588664, 2011; in the data active = inhibition above about 5%, passing the limit was not always enough
LEDGF integ inh: blockers of LEDGF/p75-dependent integrase strand transfer – biochemical, TR-FRET, high throughput, primary screen; hit rate 0.64% among 370,000; inhibition, % at 3.7 µM; TR-FRET IN-LEDGF/p75 DNA integration, Eu/Cy5; HIV-1 integrase (with human LEDGF/p75);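 active = inhibition above the screen-wide mean plus 3 SD, cut at about 13% in these data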;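 also: signal is the Cy5 over europium emission ratio at 671 and 618 nm; 0% = plate median of compound wells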
MBD2 DNA inh: inhibitors of MBD2 binding to methylated DNA, primary screen, biochemical, TR-FRET, DNA-binding domain, human; hit rate 0.31% among 370,000; inhibition, % at 4.4 µM; Methyl-CpG-binding domain protein 2 (Homo sapiens), Q9UBB5; MBD2 binding to methylated oligonucleotide; in the data active = inhibition above about 13%
Target sequence (Q9UBB5 whole entry, looked up, the tested form may be a part): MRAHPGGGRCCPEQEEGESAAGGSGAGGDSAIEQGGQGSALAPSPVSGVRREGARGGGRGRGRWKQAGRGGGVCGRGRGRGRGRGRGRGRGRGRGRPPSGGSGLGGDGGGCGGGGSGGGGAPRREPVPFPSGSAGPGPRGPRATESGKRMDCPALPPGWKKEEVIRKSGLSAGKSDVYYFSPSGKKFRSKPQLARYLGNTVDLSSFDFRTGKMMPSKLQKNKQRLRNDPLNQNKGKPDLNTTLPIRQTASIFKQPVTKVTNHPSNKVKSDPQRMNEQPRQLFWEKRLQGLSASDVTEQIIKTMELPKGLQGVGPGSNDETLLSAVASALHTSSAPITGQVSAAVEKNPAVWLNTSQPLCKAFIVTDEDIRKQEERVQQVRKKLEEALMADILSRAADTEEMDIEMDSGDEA
UHRF1 MBD2 ctr: UHRF1 methylated DNA binding inhibitors, primary screen, counter-screen for MBD2 inhibitor project, biochemical, TR-FRET, human UHRF1, single concentration | inhibition, % at 4.4 µM | E3 ubiquitin-protein ligase UHRF1 (Homo sapiens), Q96T88 | hit rate 0.75% among 370,000 | UHRF1 binding to methylated oligo; in the data active = inhibition above about 21%;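 also: UHRF1 SRA domain binding a hemimethylated CpG hairpin DNA probe; 0% = median of test compound wells and 100% = reference inhibitor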
Starred values were filed as active, the others as inactive; · = no result shown.

SMILES | TDP2 inh | Rin1 Abl inh | LEDGF integ inh | MBD2 DNA inh | UHRF1 MBD2 ctr
O=S(=O)(Nc1c(O)ccc2ccccc12)c1ccccc1 | 1.3 | -0.1 | -1.4 | 3.4 | -1.7
CCOC(=O)CC[C@@H]1CC[C@]2(CCCN(Cc3nccs3)C2)O1 | -6.9 | · | -2.7 | -0.9 | 9.9
OC(CC#CCN1CCCCC1)(c1ccccc1)c1ccccc1 | -0.8 | 3.6 | -5.0 | -0.6 | 1.0
C=CCN(CC#CC(=C)C)CC1CC1 | -2.0 | · | -0.5 | -5.8 | -0.1
Nc1ccc(O)c2c1C(=O)c1ccccc1C2=O | 2.7 | -9.5 | 4.8 | 11.8 | 19.1
NCCNC(=O)Cc1cccc(NC(=O)Cc2ccc(Nc3ncnc4c3ncn4[C@@H]3O[C@H](CO)[C@@H](O)[C@H]3O)cc2)c1 | 2.3 | 17.2* | -2.3 | 1.5 | -1.0
CC1(C)CC(=O)C2=C(C1)N(CC1CCCO1)C(=O)NC2(C(F)(F)F)C(F)(F)F (configuration not stated) | -2.5 | -0.1 | 0.0 | 10.9 | 22.6*
O=C(O)CC(C(=O)O)N1C(=O)/C(=C/c2ccc(-c3nc4ccccc4s3)o2)SC1=S (configuration not stated) | 12.8 | 2.7 | 53.2* | 34.4* | 79.1*
CN1CCC(CO)(Cc2ccccc2)CC1 | 8.0 | -0.1 | 1.3 | 0.8 | 22.0*
CCC1CCc2sc(C(=O)OCC(=O)N(CCOC)c3c(N)n(Cc4ccccc4)c(=O)[nH]c3=O)cc2C1 (configuration not stated) | 0.3 | -1.4 | -0.2 | -2.0 | -1.0
O=C(NC1CCCC1)C(c1ccccc1)n1c(Cc2cc(F)cc(F)c2)nc2ccccc21 (configuration not stated) | -6.0 | · | -0.1 | 5.3 | 0.8
CCOC(=O)c1cnc2ccccc2c1NCCO | 8.8 | 0.9 | 1.5 | 3.1 | -2.3
CC(=O)N(Cc1ccc(F)cc1)C1=C(NCCc2ccccc2)C(=O)c2ccccc2C1=O | 7.7 | -3.3 | 22.6* | 0.6 | 2.1
Cc1cc(S(=O)(=O)c2ccc(Cl)cc2)nc(S(=O)(=O)c2ccc(Cl)cc2)c1C#N | 1.2 | 0.9 | 0.9 | 7.7 | -1.1
COc1ccc(-n2cnnc2SCC(=O)Nc2cccnc2Cl)cc1 | 3.2 | 0.0 | 2.9 | -0.9 | 21.3*
COC(=O)c1n[nH]nc1-c1ccccc1 | 4.4 | 1.7 | -0.4 | 2.5 | 21.9*
CCOC(=O)c1c(/N=C/N(C)C)sc2c1CCC2 | -1.6 | -4.3 | -0.8 | 4.0 | 95.3*
COc1ccccc1Nc1nc(C)cc(C)c1C(N)=O | 10.2 | -0.3 | 3.1 | 0.7 | 0.0
CC(C)(C)C(=O)OC12CCCN(C1)/C(=C/c1ccccc1)C2 (configuration not stated) | -1.2 | · | -2.0 | -1.8 | 3.2
CCCC(=Nc1ccccc1)C1=C(O)C(C(=O)OC)C(C)(C)CC1=O (configuration not stated) | -9.2 | 6.0 | 0.2 | -2.3 | -0.6
CCOC(=O)NC(=S)c1ccc[nH]1 | -8.7 | -4.5 | 1.1 | -2.9 | 22.5*
C/C(=N\NC(=O)c1cc(O)ccc1O)c1cccc(NC(=O)c2cccc(Cl)c2)c1 | -1.1 | 3.9 | 54.7* | -6.2 | 20.2
Cc1sc(NC(=O)C2=COCCO2)nc1-c1ccc(Br)cc1 | -3.6 | 1.6 | 1.3 | -5.9 | 29.9*
Cc1ccc(OCCC(=O)OCC(=O)c2c(N)n(CC(C)C)c(=O)n(C)c2=O)cc1 | 5.1 | 2.0 | -3.6 | 1.8 | 1.0
Cc1[nH]n(-c2ccccc2)c(=O)c1C(C[N+](=O)[O-])c1ccc(Cl)cc1 (configuration not stated) | 27.2* | 3.9 | 2.6 | -5.9 | -9.5
SMILES | TDP2 inh | Rin1 Abl inh | LEDGF integ inh | MBD2 DNA inh | UHRF1 MBD2 ctr
CCN(CC)C(=O)CC[C@H]1CC[C@]2(CCCN(C(=O)c3cccnc3)C2)O1 | -5.9 | · | 4.2 | -0.4 | 1.1
CCCCNc1ccc(C(F)(F)F)cc1S(=O)(=O)NCCc1ccc(F)cc1 | -1.3 | -1.6 | 6.5 | 11.9 | 22.5*
O=c1cc(N2CCN(c3cccc(Cl)c3Cl)CC2)[nH]c(=O)n1C1CCCCC1 | 3.9 | · | -0.3 | -0.8 | -2.6
O=S1(=O)c2c(NCc3ccco3)cccc2Oc2ccccc2CN1Cc1cn(Cc2ccccc2C(F)(F)F)nn1 | 12.0 | · | 2.0 | 3.6 | -0.7
C/C(=N\NC(=O)c1cc(O)cc(O)c1)c1ccc(NC(=O)Cc2ccccc2)cc1 | 7.2 | 6.7 | 15.6* | 11.9 | 46.2*
O=C(COC(=O)/C=C/c1cccc(C(F)(F)F)c1)NCc1ccco1 | 2.2 | 0.4 | 28.4* | 6.3 | 2.4
CC(=O)N1CCN(c2ccc(NCc3ccc(Br)o3)cc2)CC1 | 12.9 | -2.0 | 28.1* | -4.9 | -2.9
C[C@@H]1CN([C@H](C)CO)S(=O)(=O)c2ccc(C#Cc3ccccc3F)cc2O[C@@H]1CN(C)C(=O)Cc1ccccc1 | -6.4 | 0.3 | 2.0 | -1.8 | 9.3
Cc1ccc(NC(=O)[C@H](Cc2ccccc2)NC(=O)[C@@H]2Cc3ccccc3CN2)c(C)c1 | 4.1 | 5.0 | 1.5 | 12.6 | 26.6*
O=C(Cc1cccs1)NC1CCCCN(Cc2ccc(Cl)cc2)C1=O (configuration not stated) | 3.5 | · | 1.2 | -0.6 | 3.4
COc1ccccc1NC(=O)C1CCN(S(=O)(=O)c2ccc3c(c2)NC(=O)CO3)CC1 | 11.9 | -5.5 | 2.2 | -2.6 | -1.5
CCC(C)(C)n1nnnc1CN1CCN(c2ccc(OC)cc2)CC1 | -5.6 | 0.7 | 0.5 | -0.6 | 21.8*
COc1ccc(C2N(C(=O)c3ccccc3)CCN2C(=O)c2ccc(C)cc2)cc1 (configuration not stated) | 2.1 | -0.8 | -0.6 | -2.8 | -1.9
COc1ccccc1/C=C/C(=O)NCC(=O)N/N=C/c1ccccc1 | -1.7 | -2.0 | -1.6 | 0.7 | -1.1
CSc1ccc(CN(C)CC(=O)Nc2ccc(NC(C)=O)cc2)cc1 | -0.3 | -0.9 | 3.7 | 2.6 | -2.0
Cn1cccc1/C=N/NC(=O)c1cccnc1 | -1.7 | 4.1 | 0.5 | -2.3 | -4.3
Cc1[nH]c2ccccc2c1C(=O)CSC(=S)N(C)C1CCCCC1 | -0.9 | -3.1 | 5.4 | 7.4 | 26.4*
O=c1[nH][nH]c2c(N=Cc3ccccc3O)ccc(F)c12 | · | 16.6* | · | · | ·
C/C(=N\N=C(N)N)c1ccc(Cl)cc1Cl | 0.0 | 0.6 | -5.0 | 1.4 | 38.4*
O=C1c2ccccc2C(=O)C12OC2c1ccc(Cl)cc1Cl (configuration not stated) | 4.6 | 7.2* | -0.5 | -5.5 | -0.2
COC(=O)c1ccc2nc(-c3ccco3)c(Cc3cccc(Cl)c3)n2c1 | 13.2 | · | 6.0 | 8.0 | 21.9*
C=CCNC(=O)c1ccc(-n2cccc2)cc1 | -2.5 | 0.1 | 1.8 | 10.5 | 23.8*
O=C(/C=C/[C@H]1O[C@@H](n2ccc(=O)[nH]c2=O)[C@H](O)[C@@H]1O)N[C@@H](Cc1ccccc1)C(=O)O | -3.5 | 5.4 | 2.3 | -1.2 | 0.3
